In ChEMBL document CHEMBL2177098, “Synthesis and evaluation of novel ¹⁸F labeled 2-pyridinylbenzoxazole and 2-pyridinylbenzothiazole derivatives as ligands for positron emission tomography (PET) imaging of β-amyloid plaques” (J Med Chem, 2012):

Tests used:
[1] = Displacement of [125I]-IMPY from amyloid beta (1 to 42) fibrils after 2 hrs by gamma-counting analysis
Summary of the method: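 Competition binding with aggregated Aβ1-42 fibrils and [125I]IMPY (60000−100000 cpm/100 μL) in 0.05% BSA (1 mL total); inhibitors 10⁻⁴−10^−8.5 M in ethanol. Incubated 37 °C for 2 h, then GF/B vacuum filtration with PBS (0.02 M, pH 7.4) washes and γ counting. Three repeats; IC50 converted to Ki by Cheng−Prusoff.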

[2] = test system: Brain; experiment: Ratio of drug uptake in brain at 2 mins to drug uptake in brain at 60 mins in iv dosed ICR mouse; type: ADME, organism-based; conditions: in vivo

CNc1ccc(/C=C/c2ccc(OCCOCCOCC[18F])cc2)cc1 [FLORBETABEN F18]
Ki [1]: 6.7 nM | Ratio [2]: 3.13
